Key:
[1] = system: Rattus norvegicus; test: Hypotensive activity in normotensive Wistar rat assessed as systolic blood pressure at 5 mg/kg, iv after 10 mins (Rvb=139 +/- 0.6 mmHg); type: functional, Artery
[2] = system: Rattus norvegicus; test: Hypotensive activity in normotensive Wistar rat assessed as diastolic blood pressure at 5 mg/kg, iv after 30 mins (Rvb=120 +/- 1.7 mmHg); type: functional, Artery
[3] = system: Rattus norvegicus; test: Hypotensive activity in normotensive Wistar rat assessed as systolic blood pressure at 5 mg/kg, iv after 20 mins (Rvb=139 +/- 0.6 mmHg); type: functional, Artery
[4] = system: Rattus norvegicus; test: Hypotensive activity in normotensive Wistar rat assessed as systolic blood pressure at 5 mg/kg, iv after 5 mins (Rvb=139 +/- 0.6 mmHg); type: functional, Artery
[5] = system: Rattus norvegicus; test: Hypotensive activity in normotensive Wistar rat assessed as diastolic blood pressure at 5 mg/kg, iv after 60 mins (Rvb=120 +/- 1.7 mmHg); type: functional, Artery
[6] = system: Rattus norvegicus; test: Hypotensive activity in normotensive Wistar rat assessed as diastolic blood pressure at 5 mg/kg, iv after 30 mins (Rvb=126 +/- 4.6 mmHg); type: functional, Artery
[7] = system: Rattus norvegicus; test: Hypotensive activity in normotensive Wistar rat assessed as systolic blood pressure at 5 mg/kg, iv after 60 mins (Rvb=141.3 +/- 6.4 mmHg); type: functional, Artery
[8] = system: Rattus norvegicus; test: Hypotensive activity in normotensive Wistar rat assessed as systolic blood pressure at 5 mg/kg, iv after 30 mins (Rvb=141.3 +/- 6.4 mmHg); type: functional, Artery
[9] = system: Rattus norvegicus; test: Hypotensive activity in normotensive Wistar rat assessed as diastolic blood pressure at 5 mg/kg, iv after 10 mins (Rvb=126 +/- 4.6 mmHg); type: functional, Artery
[10] = system: Rattus norvegicus; test: Hypotensive activity in normotensive Wistar rat assessed as diastolic blood pressure at 5 mg/kg, iv after 60 mins (Rvb=126 +/- 4.6 mmHg); type: functional, Artery
[11] = system: Rattus norvegicus; test: Hypotensive activity in normotensive Wistar rat assessed as diastolic blood pressure at 5 mg/kg, iv after 20 mins (Rvb=126 +/- 4.6 mmHg); type: functional, Artery
[12] = system: Rattus norvegicus; test: Hypotensive activity in normotensive Wistar rat assessed as diastolic blood pressure at 5 mg/kg, iv after 5 mins (Rvb=119 +/- 1.2 mmHg); type: functional, Artery
[13] = system: Rattus norvegicus; test: Hypotensive activity in normotensive Wistar rat assessed as systolic blood pressure at 5 mg/kg, iv after 10 mins (Rvb=138 +/- 0.9 mmHg); type: functional, Artery
[14] = system: Rattus norvegicus; test: Hypotensive activity in normotensive Wistar rat assessed as systolic blood pressure at 5 mg/kg, iv after 20 mins (Rvb=138 +/- 0.9 mmHg); type: functional, Artery
[15] = system: Rattus norvegicus; test: Hypotensive activity in normotensive Wistar rat assessed as diastolic blood pressure at 5 mg/kg, iv after 20 mins (Rvb=119 +/- 1.2 mmHg); type: functional, Artery
[16] = system: Rattus norvegicus; test: Hypotensive activity in normotensive Wistar rat assessed as diastolic blood pressure at 5 mg/kg, iv after 30 mins (Rvb=119 +/- 1.2 mmHg); type: functional, Artery
[17] = system: Rattus norvegicus; test: Hypotensive activity in normotensive Wistar rat assessed as systolic blood pressure at 5 mg/kg, iv after 5 mins (Rvb=138 +/- 0.9 mmHg); type: functional, Artery
[18] = system: Rattus norvegicus; test: Hypotensive activity in normotensive Wistar rat assessed as diastolic blood pressure at 5 mg/kg, iv after 60 mins (Rvb=119 +/- 1.2 mmHg); type: functional, Artery
[19] = system: Rattus norvegicus; test: Hypotensive activity in normotensive Wistar rat assessed as systolic blood pressure at 2.5 mg/kg, iv after 5 mins (Rvb=125.6 +/- 7.6 mmHg); type: functional, Artery
[20] = system: Rattus norvegicus; test: Hypotensive activity in normotensive Wistar rat assessed as diastolic blood pressure at 2.5 mg/kg, iv after 30 mins (Rvb=107.2 +/- 7.3 mmHg); type: functional, Artery
[21] = system: Rattus norvegicus; test: Hypotensive activity in normotensive Wistar rat assessed as systolic blood pressure at 2.5 mg/kg, iv after 30 mins (Rvb=125.6 +/- 7.6 mmHg); type: functional, Artery
[22] = system: Rattus norvegicus; test: Hypotensive activity in normotensive Wistar rat assessed as diastolic blood pressure at 2.5 mg/kg, iv after 10 mins (Rvb=107.2 +/- 7.3 mmHg); type: functional, Artery
[23] = system: Rattus norvegicus; test: Hypotensive activity in normotensive Wistar rat assessed as systolic blood pressure at 2.5 mg/kg, iv after 60 mins (Rvb=125.6 +/- 7.6 mmHg); type: functional, Artery
[24] = system: Rattus norvegicus; test: Hypotensive activity in normotensive Wistar rat assessed as systolic blood pressure at 2.5 mg/kg, iv after 20 mins (Rvb=125.6 +/- 7.6 mmHg); type: functional, Artery
[25] = system: Rattus norvegicus; test: Hypotensive activity in normotensive Wistar rat assessed as systolic blood pressure at 2.5 mg/kg, iv after 10 mins (Rvb=125.6 +/- 7.6 mmHg); type: functional, Artery
[26] = system: Rattus norvegicus; test: Hypotensive activity in normotensive Wistar rat assessed as diastolic blood pressure at 5 mg/kg, iv after 20 mins (Rvb=125.5 +/- 0.6 mmHg); type: functional, Artery
[27] = system: Rattus norvegicus; test: Hypotensive activity in normotensive Wistar rat assessed as diastolic blood pressure at 5 mg/kg, iv after 30 mins (Rvb=125.5 +/- 0.6 mmHg); type: functional, Artery
[28] = system: Rattus norvegicus; test: Hypotensive activity in normotensive Wistar rat assessed as diastolic blood pressure at 5 mg/kg, iv after 5 mins (Rvb=125.5 +/- 0.6 mmHg); type: functional, Artery
[29] = system: Rattus norvegicus; test: Hypotensive activity in normotensive Wistar rat assessed as systolic blood pressure at 5 mg/kg, iv after 20 mins (Rvb=142.5 +/- 3.6 mmHg); type: functional, Artery
[30] = system: Rattus norvegicus; test: Hypotensive activity in normotensive Wistar rat assessed as systolic blood pressure at 5 mg/kg, iv after 10 mins (Rvb=142.5 +/- 3.6 mmHg); type: functional, Artery
[31] = Selectivity ratio of Kb for alpha1B adrenoceptor in guinea pig spleen to Kb for Alpha-1D adrenoceptor in Wistar rat thoracic aorta; type: tissue-based
Procedure, shortened: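 Isolated-tissue antagonism assays were run in guinea-pig spleen (α1B) and in endothelium-denuded ~4 mm thoracic aortic rings from male Wistar rats weighing 200–350 g (α1D). Aortic rings sat in Krebs–Henseleit at 37 °C, pH 7.4, gassed with O2/CO2 19:1, at 2 g tension. Two cumulative noradrenaline curves were run 60 min apart, with 30 min antagonist incubation and continuous propranolol. Schild pA2 was taken as pKB, n ≥ 5.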

[32] = system: Rattus norvegicus; test: Hypotensive activity in normotensive Wistar rat assessed as diastolic blood pressure at 5 mg/kg, iv after 10 mins (Rvb=127 +/- 8.1 mmHg); type: functional, Artery
[33] = system: Rattus norvegicus; test: Hypotensive activity in normotensive Wistar rat assessed as systolic blood pressure at 5 mg/kg, iv after 5 mins (Rvb=142.5 +/- 3.6 mmHg); type: functional, Artery
[34] = system: Rattus norvegicus; test: Hypotensive activity in normotensive Wistar rat assessed as diastolic blood pressure at 5 mg/kg, iv after 30 mins (Rvb=127 +/- 8.1 mmHg); type: functional, Artery

Compound COc1ccccc1N1CCN(CC(O)CN2CCC(c3ccccc3)(c3ccccc3)C2=O)CC1.Cl.Cl (centres undefined) has an Activity [1] of 122 mmHg, an Activity [2] of 102.5 mmHg and an Activity [3] of 118 mmHg. For the same compound, the Activity [4] was 125 mmHg and the Activity [5] was 98 mmHg.
Cc1ccccc1N1CCN(CC(O)CN2CCC(c3ccccc3)(c3ccccc3)C2=O)CC1.Cl.Cl (centres undefined) showed an Activity [6] of 117.7 mmHg, an Activity [7] of 116 mmHg and an Activity [8] of 133 mmHg. For the same compound, the Activity [9] was 118 mmHg, the Activity [10] was 99 mmHg and the Activity [11] was 119.7 mmHg.
Work on Cl.Cl.O=C1N(CC(O)CN2CCN(c3ccccc3C(F)(F)F)CC2)CCC1(c1ccccc1)c1ccccc1 (centres undefined) yielded an Activity [12] of 103 mmHg, an Activity [13] of 122 mmHg and an Activity [14] of 119 mmHg. The Activity [15] was 104 mmHg, the Activity [16] was 103 mmHg and the Activity [17] was 126 mmHg. It also gave an Activity [18] of 100 mmHg.
COc1ccc(N2CCN(CC(O)CN3CCC(c4ccccc4)(c4ccccc4)C3=O)CC2)cc1.Cl.Cl (centres undefined) gave an Activity [19] of 126.6 mmHg, an Activity [20] of 88.2 mmHg and an Activity [21] of 105.6 mmHg. For the same compound, the Activity [22] was 96.4 mmHg, the Activity [23] was 105.8 mmHg and the Activity [24] was 107.6 mmHg. The Activity [25] was 115.2 mmHg.
For Cl.Cl.O=C1N(CC(O)CN2CCN(c3ccccc3)CC2)CCC1(c1ccccc1)c1ccccc1 (centres undefined), the Activity [26] was 116.5 mmHg, the Activity [27] was 113.5 mmHg and the Activity [28] was 119 mmHg.
CCOc1ccccc1N1CCN(CC(O)CN2CCC(c3ccccc3)(c3ccccc3)C2=O)CC1.Cl.Cl (centres undefined) gave an Activity [29] of 111 mmHg, an Activity [30] of 118 mmHg and a Ratio [31] of 5.2. The Activity [32] was 105 mmHg, the Activity [33] was 130 mmHg and the Activity [34] was 96 mmHg.
